Glyco luc inh – increase of ERlucT glycosylation luciferase signal, primary screen, N-linked glycosylation inhibitor project, D54 ERlucT cells, luminescence, set 2. D54 ERlucT glycosylation luciferase reporter, 24 h; percent of 100 nM tunicamycin response. AID 588692, 2011. reporter increase, % at 12.5 µM. actives 0.23% (n = 360,000);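 active = mean luciferase reporter signal, scaled so untreated is 0 and the glycosylation-blocking control 100, at or above a set limit in every replicate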;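 also: luciferase carries N-glycosylation sites so blocking glycosylation raises the light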
SR-BI DiI-HDL act – activators of SR-BI mediated DiI-HDL uptake, primary screen, ldlA[mSR-BI] CHO cells, DiI fluorescence | 3 h; 100 = double the neutral-control signal | activation, % at 12.5 µM | actives 0.096% (n = 320,000);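 active = mean replicate activation of at least 60% and every replicate at or above 60%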
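Test system: SR-BI-overexpressing, LDLR-lacking CHO cells. Measured by: DiI fluorescence, bottom read. Medium: Ham's F12 with 0.5% BSA, HEPES 25 mM, pH 7.4. Timing: 3 h uptake period with compound, 37 °C.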
PglD DTNB – C. jejuni PglD acetyltransferase inhibitors, primary screen, biochemical, DTNB colorimetric, single point; UDP-N-acetylbacillosamine N-acetyltransferase PglD (Campylobacter jejuni); purified PglD enzyme, DTNB colorimetric CoA detection; inhibition, % at 12.5 µM; actives 0.098% (n = 360,000); in the data active = inhibition above about 16%, passing the limit was not always enough
HIV Env fusion – inhibitors of HIV-1 Env-driven cell-cell fusion, primary screen, HeLa-JRFL effector, CEM21 target cells, luciferase; inhibition, % at 12.3 µM; actives 1.1% (n = 360,000);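 active = mean replicate inhibition score of at least 50 and every replicate individually at or above 50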
Rtt109 HAT inh – inhibitors of C. albicans Rtt109/Vps75 HAT, primary screen, biochemical, ThioGlo CoA-SH fluorescence, plate reader | actives 0.16% (n = 330,000) | inhibition, % at 34.9 µM | purified Rtt109/Vps75, 4 h;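 active = inhibition of at least 50% in every replicate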
SR-BI DiI inh – inhibitors of SR-BI mediated HDL lipid uptake, primary screen, ldlA[mSR-BI] cells, fluorescence, single point; Scavenger receptor class B member 1 (Mus musculus), Q61009; ldlA[mSR-BI] CHO cells, DiI-HDL uptake fluorescence, 3 h; inhibition, % at 12.5 µM; actives 0.96% (n = 320,000); AID 488896, 2010;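 active = mean replicate inhibition of at least 70% and a set share of replicates each scoring 70 or more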
Target sequence (Q61009 whole entry, looked up): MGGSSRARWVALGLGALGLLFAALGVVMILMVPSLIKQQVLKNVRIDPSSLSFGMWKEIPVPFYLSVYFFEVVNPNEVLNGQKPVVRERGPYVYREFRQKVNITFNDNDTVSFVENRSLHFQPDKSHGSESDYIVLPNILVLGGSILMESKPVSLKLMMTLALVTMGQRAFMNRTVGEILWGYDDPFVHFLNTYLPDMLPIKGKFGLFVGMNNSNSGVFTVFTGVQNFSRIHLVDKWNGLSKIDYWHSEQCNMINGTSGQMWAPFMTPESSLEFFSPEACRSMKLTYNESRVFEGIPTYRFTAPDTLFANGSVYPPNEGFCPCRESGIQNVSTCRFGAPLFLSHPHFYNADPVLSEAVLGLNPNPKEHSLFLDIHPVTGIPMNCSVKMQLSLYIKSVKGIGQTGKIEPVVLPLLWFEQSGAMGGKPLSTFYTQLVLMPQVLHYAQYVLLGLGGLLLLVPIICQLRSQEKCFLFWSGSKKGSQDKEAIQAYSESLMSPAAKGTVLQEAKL
Hits are given with their value; . = inactive; / = not tested or not shown; [ ] = dose if it differs, or a comment. A selection: hits, their analogues and other compounds. The true share with any hit is near 1.9%.

SMILES	Glyco luc inh	SR-BI DiI-HDL act	PglD DTNB	HIV Env fusion	Rtt109 HAT inh	SR-BI DiI inh
CCC(C)(C)NC(=O)C(c1ccccc1F)N(Cc1ccco1)C(=O)c1csnn1 (stereo not given)	.	.	.	52.7	.	.
CCCCN(C(=O)c1cc(S(=O)(=O)N2CCCCC2)ccc1Cl)c1c(N)n(CC(C)C)c(=O)[nH]c1=O	.	.	.	.	.	.
COc1ccc(/C=C/C(=O)Nc2cccc(S(=O)(=O)N3CCOCC3)c2)cc1OC	.	.	.	.	.	.
C[C@H](CO)N1C[C@H](C)[C@@H](CN(C)C(=O)Cc2ccccc2)OCCCC[C@H](C)Oc2ccc(NC(=O)Nc3ccc4c(c3)OCO4)cc2C1=O	/	/	.	.	/	/
COc1ccc(-c2[nH]c(-c3ccc4c(c3)OCO4)nc2-c2ccccc2)cc1	/	.	.	.	.	.
CC(C)NC(=O)N(C)C[C@H]1Oc2ccc(NC(=O)C3CC3)cc2CC(=O)N([C@@H](C)CO)C[C@@H]1C	/	/	.	.	/	/
O=C(C/C=N/OCc1ccc(Cl)cc1Cl)c1ccccc1	.	.	.	.	65	.
COc1ccc(CCn2c(C)cc(C(=O)CSc3nnc(N)s3)c2C)cc1	.	.	.	/	.	.
N#Cc1c(F)cccc1N1CCC(C#N)CC1	.	.	/	64.0	.	.
COc1cccc(CNc2nc3cc(-c4ccccc4)sc3c(=O)n2C)c1	.	/	.	63.0	/	/
COC(=O)C1(C(=O)OC)C[C@H](/C=C/c2ccccc2)N(Cc2ccccc2OC)[C@@H]1c1ccc(F)cc1	/	/	/	.	/	/
O=C(O)CCc1ccc(-c2ccc(Cl)cc2)o1	.	.	.	.	.	.
COc1cc(NC(=O)c2cc3ccccc3cc2O)c(OC)cc1Cl	.	.	.	.	.	.
COc1ccccc1/C=N/NC(=O)c1ccc(=O)n(C)c1	.	.	/	.	.	.
C[C@H](CO)N1C[C@H](C)[C@@H](CN(C)C(=O)Nc2ccc(F)cc2)Oc2ncc(-c3cccnc3)cc2C1=O	/	/	.	.	/	/
CC(=O)Nc1cccc(-c2ccnc3c2CC(C)(C(=O)NCCC(F)(F)F)O3)c1 (stereo not given)	25.0	/	.	.	/	/
CCOc1ccc(OCC(=O)N(CCC2=CCCCC2)c2c(N)n(Cc3ccccc3)c(=O)[nH]c2=O)cc1	79.7	.	.	.	.	.
Cc1cnnc2ccc3c(no[n+]3[O-])c12	.	.	/	/	.	.
CN(C)C(=O)[C@]1(Cc2ccccc2CN=[N+]=[N-])N=C(c2ccc(OCCCO)cc2)O[C@@H]1c1ccccc1	/	/	.	.	/	/
COc1ccccc1CNC(=O)C[C@@H]1CC[C@@H]2[C@H](COC[C@@H](O)CN2Cc2ccccc2)O1	/	/	.	/	/	/
COc1ccc(C)cc1NC(=O)c1ccc(OCc2c(C)noc2C)cc1	.	.	/	.	.	70.8
COc1ccc(NC(=O)c2cc(C)cc(C)c2)cc1[N+](=O)[O-]	.	.	.	.	.	80
CCN1[C@@H]2c3ccc(-c4ccc(F)cc4)c(=O)n3C[C@H]1[C@H](CO)[C@H]2C(=O)Nc1nccs1	/	/	.	/	/	/
COc1cc2c(cc1OC)C(c1c(-c3c(Cl)cccc3Cl)noc1C)=NCC2	.	/	/	.	/	/
CCOc1cc(-c2cc(-c3ccc(N)cc3)nc(N)c2C#N)ccc1O	.	.	.	/	.	.
SMILES	Glyco luc inh	SR-BI DiI-HDL act	PglD DTNB	HIV Env fusion	Rtt109 HAT inh	SR-BI DiI inh
CCC(C)OC(=O)C[N+](C)(C)CCOC1CC2CCC1(C)C2(C)C (stereo not given)	.	.	.	66	.	.
Cn1c(=O)n(C)c2cc(NS(=O)(=O)c3ccc4c(c3)CCCC4)ccc21	37	.	.	.	.	.
CC(C)NC(=O)N(C)C[C@@H]1Oc2ccc(NC(=O)C3CC3)cc2CC(=O)N([C@H](C)CO)C[C@H]1C	/	/	/	62[16.7 µM]	/	/
CC(C)(C)NC(=O)CSc1nc(-c2ccccc2)c(-c2ccccc2)[nH]1	.	.	.	64	.	.
COc1ccc(NC(=O)C(=O)c2cn(CC(=O)N3CCCC3)c3ccccc23)c(OC)c1	.	.	.	.	.	72
CCOc1ccc(C(=O)Nc2cccc(-c3ccc(N4CCOCC4)nn3)c2)cc1OCC	.	.	.	.	.	90
Cc1cccc(Nc2nnc(-c3ccc(N4CCOCC4)c([N+](=O)[O-])c3)c3ccccc23)c1	.	.	.	.	/	73
CCOc1ccc(NC(=O)CN2CCN(CC(=O)Nc3ccc(OC)cc3OC)CC2)cc1	.	.	.	.	.	.
CO[C@H]1CN(C)C(=O)c2ccc(NC(=O)C3CC3)cc2OC[C@H](C)N(Cc2cc(F)ccc2F)C[C@H]1C	/	/	.	.	/	/
O=C(NCc1ccco1)c1ccc(Cn2c(=O)c3ccccc3n(Cc3ccc(Cl)cc3)c2=O)cc1	.	.	.	119.3	.	.
CN(C(=O)CSc1nc(O)cc(=O)n1-c1ccccc1F)c1ccccc1	.	.	.	65	.	.
CCC1=NN(C(=O)c2ccc(Br)cc2)C(O)(c2ccccc2)C1 (stereo not given)	.	.	/	.	.	79.5
CN(C)C(=O)[C@@H]1[C@@H](CO)[C@@H]2Cn3c(ccc(-c4ccccc4)c3=O)[C@H]1N2Cc1ccccn1	/	/	.	/	/	/
C[C@H]1CN([C@@H](C)CO)C(=O)c2c(c3ccccc3n2C)-c2ccccc2CO[C@@H]1CN(C)C(=O)c1ccccc1	/	/	.	/	/	/
O=C(CSc1nn(-c2ccc(Cl)cc2)c(=S)s1)N1CCN(C(=O)c2ccco2)CC1	.	.	.	/	.	84.4
Cc1cc(C(=O)NCc2cc(C)n(C)n2)sc1-c1ccccc1	.	.	.	56	.	.
C[C@H]1CN([C@@H](C)CO)C(=O)CCCn2cc(nn2)CO[C@H]1CN(C)Cc1ccccc1C(F)(F)F	/	/	.	.	/	/
